Experiment [1] addresses GST-KLHDC2 R241K (kelch repeat domain) (human) (UniProt Q9Y2U9). The experiment is described as follows: AlphaScreen or HTRF. Background: Bead proximity is the source of the signal in Alpha formats.
The target in experiment [2] is GST-KLHDC2 (kelch repeat domain, amino acid 1-362) (human) (UniProt Q9Y2U9). As to the kind of experiment: AlphaScreen or HTRF.
The target in experiment [3] is T1, GST-tagged KLHDC2 (kelch repeat domain, WT) (Homo sapiens, UniProt Q9Y2U9).
T1 sequence (Q9Y2U9 1-362): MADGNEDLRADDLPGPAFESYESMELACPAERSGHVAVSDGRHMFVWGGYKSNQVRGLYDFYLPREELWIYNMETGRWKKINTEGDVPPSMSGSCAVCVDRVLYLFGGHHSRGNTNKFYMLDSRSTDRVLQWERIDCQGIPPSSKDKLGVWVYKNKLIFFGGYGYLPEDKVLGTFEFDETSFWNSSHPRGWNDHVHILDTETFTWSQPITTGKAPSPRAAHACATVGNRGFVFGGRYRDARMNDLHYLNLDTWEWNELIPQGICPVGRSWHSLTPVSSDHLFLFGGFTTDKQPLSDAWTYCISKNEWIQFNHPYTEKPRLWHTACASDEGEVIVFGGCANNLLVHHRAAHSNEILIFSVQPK
As to the kind of experiment: AlphaScreen competition assay, wild type KLHDC2. It counts as binding. To be noted: USP1 vs SelK 8 aa peptide. In a few lines:
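Human KLHDC2 kelch domain (aa 1–362), GST-tagged, was expressed in baculovirus-infected Hi5 cells. It was purified by glutathione agarose, Q Sepharose and Superdex-200. The assay used 0.12 nM protein on anti-GST acceptor beads and 1.7 nM biotinylated 12 aa SelK peptide on streptavidin donor beads, 5 μg/ml beads. Buffer: HEPES pH 7.5, NaCl, TCEP, Tween-20, BSA. Competitor peptides ran 2 nM–3 mM, in triplicate; IC50 by non-linear fitting.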

Experiment [4] addresses T2, GST-KLHDC2 (kelch repeat domain, amino acid 1-362) (human, UniProt Q9Y2U9 1-362).
T2 sequence (looked up): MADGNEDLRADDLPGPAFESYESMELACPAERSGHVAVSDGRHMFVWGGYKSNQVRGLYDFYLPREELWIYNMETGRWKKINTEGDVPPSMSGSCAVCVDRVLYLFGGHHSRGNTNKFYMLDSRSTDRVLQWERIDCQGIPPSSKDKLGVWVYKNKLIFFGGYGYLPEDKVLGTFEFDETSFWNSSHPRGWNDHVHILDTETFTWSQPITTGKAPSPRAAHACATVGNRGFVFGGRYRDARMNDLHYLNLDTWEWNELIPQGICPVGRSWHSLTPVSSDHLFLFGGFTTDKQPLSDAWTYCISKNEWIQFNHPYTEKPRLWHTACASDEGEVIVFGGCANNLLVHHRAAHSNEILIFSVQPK
As to the kind of experiment: AlphaScreen or HTRF.

Experiment [5] deals with T3, GST-KLHDC2 R241K (kelch repeat domain) (human, UniProt Q9Y2U9 1-362, R241K).
T3 sequence (looked up): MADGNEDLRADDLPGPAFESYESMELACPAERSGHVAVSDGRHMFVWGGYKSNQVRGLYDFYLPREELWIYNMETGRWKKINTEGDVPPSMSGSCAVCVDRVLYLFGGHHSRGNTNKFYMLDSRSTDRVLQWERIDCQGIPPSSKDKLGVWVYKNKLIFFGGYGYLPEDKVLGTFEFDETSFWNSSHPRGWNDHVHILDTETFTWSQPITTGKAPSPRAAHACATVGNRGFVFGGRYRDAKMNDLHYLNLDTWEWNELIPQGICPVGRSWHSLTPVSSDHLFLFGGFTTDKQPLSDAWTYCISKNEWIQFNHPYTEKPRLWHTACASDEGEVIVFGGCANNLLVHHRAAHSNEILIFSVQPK
As to the kind of experiment: AlphaScreen or HTRF.

Experiment [6] deals with T2, GST-KLHDC2 (kelch repeat domain, amino …). As to the kind of experiment: BLI.

Where no end group is shown, it is not given here.

For the molecule 8 aa USP1-NTD C-end degron peptide, the IC50 in experiment [1] stood at 62.6 µM; in experiment [2] it was 69.5 nM.
In experiment [2], “diglycine (2 aa SelK degron peptide, label-free)” displayed a Kd of 360 µM.
For EAIGLLGG-OH [USP1-NTD degron peptide], the “fold lower potency/affinity vs SelK” value in experiment [3] was “about 7 fold”.

B1: 8 aa SelK degron peptide, C-terminally amidated (peptide, UniProt Q9Y6D0 84-91, looked up)
peptide: SPPPMAGG-NH2
B1: the “fold decrease in affinity against the unmodified 8 aa peptide” value in experiment [4] is ~1000 fold.

B2: 12 aa SelK degron peptide (label-free) (peptide, UniProt Q9Y6D0 80-91, looked up)
peptide: LRGPSPPPMAGG
As for B2, in experiment [4], the IC50 is ~3 nM.

B3: 8 aa SelK C-end degron peptide (label-free, wild type) (peptide, UniProt Q9Y6D0 84-91, looked up)
peptide: SPPPMAGG
Consider B3, for which, in experiment [5], the IC50 was found to be 5.9 µM.

B4: biotinylated 12 aa SelK degron peptide (peptide, UniProt Q9Y6D0 80-91, looked up)
peptide: LRGPSPPPMAGG
modifications: also: biotin, position not given here
As to B4, the Kd in experiment [6] is ~4 nM.

B5: 6 aa SelK degron peptide (label-free) (peptide, UniProt Q9Y6D0 86-91, looked up)
peptide: PPMAGG
Turning to B5, the binding result in experiment [4] is “binds”.

One may read the IC50 as the point on the concentration scale where inhibition reaches its midpoint. Read a high IC50 as weaker potency. One may read the Kd as the constant that tells how readily two partners part at equilibrium. Lower therefore signals higher affinity.

(Values after publication PMC6294321 (Molecular cell, 2018).)
